The nature of series [1]: Volume of distribution at steady state in Balb/c mouse at 1 mg/kg, iv. It is filed as ADME, organism-based. Conditions: Balb/c, in vivo, read-out: Vdss. Summed up:
(§1)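 Intravenous PK in male Balb/C mice, n=3, at 1 mpk. Vehicle was 30% DMA or 15% NMP, depending on the compound.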

Series [2] can be described thus: in vitro. Conditions: mouse, liver microsomes.
Series [3] relates to Salmonella typhimurium. In words: Genotoxicity in Salmonella typhimurium TA1535 up to 2000 uM after 2 days in presence or absence of liver S9 fraction by Ames test. It is filed as toxicity, organism-based. Particulars: salmonella enterica subsp. enterica serovar typhimurium, s9, 48 h. In short, it runs like this:
(§2)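 Ames MPF format with Salmonella typhimurium TA98, TA100, TA1535, TA1537 and E. coli uvrA. Run with and without metabolic activation (S9), 2-day incubation, up to 2000 µM.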
In general terms: The Ames test uses bacterial strains that need an amino acid and regain growth without it when mutated back.

Series [4] is described as follows: in vitro. Particulars: human, liver microsomes. Background: Microsomes from liver hold many membrane-bound enzymes, among them those of drug oxidation.
For series [5], the system named is Mus musculus. The experiment in a line: Unbound AUC (infinity) in Balb/c mouse at 10 mg/kg, po after 1 hr. Conditions: in vivo. It is filed as ADME, organism-based.
Series [6] can be described thus: Oral bioavailability in Balb/c mouse at 10 mg/kg after 1 hr. Particulars: Balb/c, in vivo. It is filed as ADME, organism-based. Summed up: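 Male Balb/C mice, n=3. Oral dose of 10 mpk as a homogeneous suspension of crystalline solid in 0.1% Tween 80, 0.1% silicone antifoam, 1% methylcellulose (400 cps) in water. I.v. dose of 1 mpk in 30% DMA or 15% NMP, depending on the compound. Bioavailability was extrapolated from the i.v./p.o. experiments.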

Series [7] is described as follows: Clearance in Balb/c mouse at 1 mg/kg, iv. It is filed as ADME, organism-based. Particulars: Balb/c, in vivo. Summed up:
as §1

Series [8] is described as follows: Apparent clearance in Balb/c mouse at 10 mg/kg, po after 1 hr. It is filed as ADME, organism-based. Particulars: in vivo.
Series [9] can be described thus: physchem. Conditions: pH 7.4 solution.
Series [10] can be described thus: Thermodynamic solubility of the compound in pH 7.4 solution after 90 mins by UVLC-MS analysis. It is filed as physicochemical. Particulars: pH 7.4 solution, pH 7.4; read-out: Therm_solubility.
Series [11] can be described thus: Half life in Balb/c mouse at 1 mg/kg, iv. It is filed as ADME, organism-based. Conditions: Balb/c, in vivo. Summed up: as §1
Series [12] is described as follows: physchem. Particulars: phosphate buffer, pH 7.4.
Series [13] concerns Mus musculus. The experiment in a line: Inhibition of allograft rejection in Balb/c mouse heterotopic cardiac transplantation model using C57BL/6 as cardiac donor assessed as long-term graft survival rate by measuring cardiac allograft function by daily palpitation at 5 mg/kg, po qd for 28 days. It is filed as functional, organism-based. Conditions: in the assay text read “for 14 days” for “for 28 days”. In short, it runs like this:
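Heterotopic cardiac allografts from C57BL/6 donors into Balb/C recipients. Recipients received 5 mpk as a homogeneous suspension in 0.1% Tween 80, 0.1% silicone antifoam, 1% methylcellulose (400 cps), or vehicle alone, by oral gavage once daily. Survival was compared with vehicle; rejection was indicated when the graft stopped beating.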

The subject of series [14] is Salmonella typhimurium. The experiment in a line: Genotoxicity in Salmonella typhimurium TA100 up to 2000 uM after 2 days in presence or absence of liver S9 fraction by Ames test. Particulars: salmonella enterica subsp. enterica serovar typhimurium, s9, 48 h. It is filed as toxicity, organism-based. In short, it runs like this: as §2
The next series deals with Escherichia coli. The experiment in a line: Genotoxicity in Escherichia coli uvrA up to 2000 uM after 2 days in presence or absence of liver S9 fraction by Ames test. It is filed as toxicity, organism-based. Particulars: s9, 48 h. Summed up:
as §2

The test system of series [15] is Mus musculus. The experiment in a line: Unbound AUC in Balb/c mouse at 1 mg/kg, iv. It is filed as ADME, organism-based. Particulars: in vivo. In short, it runs like this:
as §1

Series [16] has as its system Salmonella typhimurium. The experiment in a line: Genotoxicity in Salmonella typhimurium TA1537 up to 2000 uM after 2 days in presence or absence of liver S9 fraction by Ames test. It is filed as toxicity, organism-based. Conditions: salmonella enterica subsp. enterica serovar typhimurium, s9, 48 h. Summed up:
as §2

In series [17] the test system is Mus musculus. In words: Unbound Cmax in Balb/c mouse at 10 mg/kg, po after 1 hr. It is filed as ADME, organism-based. Particulars: in vivo.
For series [18], the system named is Salmonella typhimurium. In words: Genotoxicity in Salmonella typhimurium TA98 up to 2000 uM after 2 days in presence or absence of liver S9 fraction by Ames test. It is filed as toxicity, organism-based. Particulars: salmonella enterica subsp. enterica serovar typhimurium, s9, 48 h. In short, it runs like this: as §2
Series [19] in a line: Fraction unbound in mouse blood. It is filed as ADME, tissue-based.
The subject of series [20] is Salmonella typhimurium. The experiment in a line: Genotoxicity in Salmonella typhimurium TA100 up to 1000 uM after 2 days in presence or absence of liver S9 fraction by Ames test. It is filed as toxicity, organism-based. Conditions: salmonella enterica subsp. enterica serovar typhimurium, s9, 48 h. In short, it runs like this:
(§3)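 MiniAMES (MPF format) with Salmonella typhimurium TA98, TA100 and TA1537, with and without S9 metabolic activation. 2-day incubation, top concentration 1000 µM.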

Series [21] relates to Salmonella typhimurium. In words: Genotoxicity in Salmonella typhimurium TA98 up to 1000 uM after 2 days in presence or absence of liver S9 fraction by Ames test. Particulars: salmonella enterica subsp. enterica serovar typhimurium, s9, 48 h. It is filed as toxicity, organism-based. In short, it runs like this:
as §3

For series [22], the system named is Salmonella typhimurium. In words: Genotoxicity in Salmonella typhimurium TA1537 up to 1000 uM after 2 days in presence or absence of liver S9 fraction by Ames test. It is filed as toxicity, organism-based. Particulars: salmonella enterica subsp. enterica serovar typhimurium, s9, 48 h. Summed up:
as §3

Each structure is given as a SMILES string. Values after ≈ are worked out from the molar mass of the structure shown. Active and inactive are the calls of the source.

The term microsomal CLint denotes the capacity of the preparation to metabolise the compound, expressed as a volume cleared per time. Low values mean slow turnover, high ones rapid turnover. The term bioavailability denotes dose-corrected exposure relative to a reference, in per cent. High values mean much systemic uptake, low ones little systemic uptake. The term clearance denotes the volume of plasma or blood freed of the substance per unit of time. Read a high clearance as efficient removal. Broadly, the CL/F is clearance divided by bioavailability, as obtained after extravascular dosing. In general, solubility (kinetic) refers to the concentration staying in solution when a stock, usually in DMSO, is diluted into the medium. As usually defined, the half-life is the time needed for the level to fall by half in the phase considered. Low readings indicate fast loss, high ones slow loss. The logD is lipophilicity at a set pH, counting ionised and neutral species. A lower logD goes with lower lipophilicity. As usually defined, the fraction unbound is the share of the substance not bound to proteins or other matrix. Low readings indicate extensive binding, high ones weak binding. As for `COc1ccc(NC(=O)N2CCN(c3nc(N)nc4c3cnn4C)[C@@H](C)C2)c(C)c1`, the Vd in series [1] amounted to 0.6 L/kg. Also, the values for the microsomal CLint at 0.75 h, 3 µM in the series “in vitro [2]” and in the series “in vitro [4]” were 6 µL/min/mg and 4 µL/min/mg, respectively. The Activity entry in the series on Salmonella typhimurium [3], in the series on Salmonella typhimurium [14], in the series with Escherichia coli, with Salmonella typhimurium [16] and in the series on Salmonella typhimurium [18] was “Non-Toxic” in each case. The results for the fAUC in the series on Mus musculus [5] and in the series with Mus musculus [15] were 6.941 µM·h and 0.684 µM·h, respectively. Further, the bioavailability in series [6] worked out at 100%. The clearance in series [7] came to 5 mL/min/kg. For the same compound, in series [8], the CL/F is 5.3 mL/min/kg. Further, the solubility (kinetic) at 1.5 h in the series “physchem [9]” was above 350 µM. For the same compound, in series [10], the solubility thermodynamic at 1.5 h is 110 µM (≈ 45.2 µg/mL). This compound showed a half-life in series [11] of 1.4 h. The same compound showed a log distribution coefficient (logD) at 1.5 h in the series “physchem [12]” of 1.47. In addition, the outcome in the series with Mus musculus [13] was Active. In the series on Mus musculus [17], this compound showed a fCmax of 2113 nM. In series [19], this compound came in with a fraction unbound of 0.09.
With `COc1ccc(N)c(C)c1.Cl`, the Activity entry in the series on Salmonella typhimurium [20], in the series on Salmonella typhimurium [21] and in the series with Salmonella typhimurium [22] was “Non-Toxic” in each case.

The values above are taken from ChEMBL document CHEMBL4190408 (J Med Chem, 2018).
